Screens from PubChem BioAssay.
TCR CD3 inh: human TCR-CD3 binding inhibition; inhibition, % at 9.4 µM; AID 651800; TAMRA-labeled TCR probe fluorescence, biochemical; 0.37% of 360,000 active;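 further: recombinant mutant TCR 2C K166C tagged with TAMRA read by polarization; 0% = receptor in buffer alone and 100% = receptor with positive control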
LEDGF integ inh: blocks HIV-1 LEDGF/p75-dependent DNA integration; TR-FRET IN-LEDGF/p75 DNA integration, Eu/Cy5; 0.64% of 370,000 active; inhibition, % at 3.7 µM;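 active means inhibition above the screen-wide mean plus 3 SD, cut at about 13% in these data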;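 further: signal is the Cy5 over europium emission ratio at 671 and 618 nm; 0% = plate median of compound wells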
HTRA1 inh: blocks human HTRA1 serine peptidase | Q92743 | recombinant HTRA1, FP-rhodamine activity-based probe, fluorescence polarization | inhibition, % at 5.96 µM | 0.5% of 340,000 active | AID 504803; in the data active means inhibition above about 36%;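 further: 0% = enzyme with DMSO and 100% = wells lacking enzyme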
TDP2 inh: TDP2 (human) inhibition, absorbance primary screen | O95551 | recombinant TDP2, T5PNP hydrolysis, p-nitrophenol absorbance 415 nm | inhibition, % at 12.8 µM | 0.34% of 370,000 active | AID 720702;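 active means inhibition above the mean of all tested compounds plus 3 SD, set per campaign, cut at about 25% in these data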;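 further: 0% = DMSO with enzyme and 100% = buffer with substrate but no TDP2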
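System: recombinant human TDP2 / Amount: 120 nM TDP2 per well / Also added: 5 mM T5PNP chromogenic substrate / Doses: 12.8 µM single point, 1% DMSO / Incubation: 2 h at 37 °C / Detection: p-Nitrophenol epi absorbance / Evaluation: % inhibition relative to enzyme-containing and enzyme-free wells / Repeats: singlicate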
SIAE inh: human SIAE inhibition, primary screen; SIAE FP-Rh probe binding, fluorescence polarization; inhibition, % at 9.66 µM; 0.69% of 370,000 active; AID 1053197;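 active means inhibition above a cutoff: mean of compounds within the control limits plus 3 SD of those, cut at about 17% in these data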;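 further: 0% = plate median of compound wells and 100% = probe without SIAE protein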
Target sequence (Q9HAT2 whole entry, looked up): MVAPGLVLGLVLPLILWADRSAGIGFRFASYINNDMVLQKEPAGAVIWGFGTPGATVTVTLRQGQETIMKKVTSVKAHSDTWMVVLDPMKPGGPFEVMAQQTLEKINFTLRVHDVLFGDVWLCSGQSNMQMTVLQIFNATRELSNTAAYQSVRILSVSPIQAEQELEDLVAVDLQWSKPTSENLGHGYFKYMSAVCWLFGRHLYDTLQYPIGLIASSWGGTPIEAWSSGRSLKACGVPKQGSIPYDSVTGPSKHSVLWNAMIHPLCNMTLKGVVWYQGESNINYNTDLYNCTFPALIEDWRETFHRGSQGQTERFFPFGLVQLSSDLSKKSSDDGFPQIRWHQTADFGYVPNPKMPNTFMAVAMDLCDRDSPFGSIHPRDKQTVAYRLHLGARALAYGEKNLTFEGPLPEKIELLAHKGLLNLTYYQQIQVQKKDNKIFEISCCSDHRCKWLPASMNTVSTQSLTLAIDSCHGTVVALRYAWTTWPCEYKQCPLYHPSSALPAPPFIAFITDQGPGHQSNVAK
mABHD4 FP: inhibitors of mouse ABHD4; Q8VD66; purified mABHD4, FP-Rh probe fluorescence polarization; inhibition, % at 8.92 µM; 0.54% of 370,000 active; AID 720543;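 active means inhibition exceeding the mean over every tested compound plus 3 SD, cut at about 30% in these data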;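 further: 0% = plate median of compound wells and 100% = S159A mutant with DMSO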
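System: mouse ABHD4 enzyme, wild type / Medium: HEPES pH 7.0, NaCl, Pluronic buffer / Reagent: FP-Rh activity-based fluorescent probe / Control set: S159A mutant high control, sample median low control / Detection: fluorescence polarization with parallel and perpendicular emission, 525/598 nm / Schedule: 45 min + 60 min at 25 °C / Compound dosing: 8.92 µM, single dose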
HTRA1 inh conf: HTRA1 (human) inhibition, confirmation; shares compounds with HTRA1 inh; recombinant HTRA1, FP-rhodamine activity-based probe, fluorescence polarization; inhibition, % at 5.96 µM; 66% of 1,600 active; AID 540248;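 active means mean inhibition over three repeats above a set limit taken from the earlier primary screen, cut at about 37% in these data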;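 further: 0% = HTRA1 with DMSO and 100% = wells lacking HTRA1; inhibitors block probe binding so polarization drops and inhibition rises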
BSA probe FL: interferes with TAMRA-BSA probe, flagging TCR-CD3 hits; shares compounds with TCR CD3 inh; AID 652035; 10% of 1,200 active; inhibition, % at 9.4 µM; TAMRA-labeled BSA probe fluorescence counterscreen; in the data active means inhibition above about 23%;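 further: 0% = buffer low control and 100% = reference high control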
TCR-CD3 conf: TCR-CD3 interaction inhibition, confirmation | shares compounds with TCR CD3 inh | TAMRA-labeled TCR probe fluorescence binding assay | inhibition, % at 9.4 µM | 48% of 1,200 active | AID 652036
mABHD4 conf: ABHD4 (mouse) inhibition, FP confirmation; shares compounds with mABHD4 FP; purified mABHD4, FP-Rh probe fluorescence polarization; inhibition, % at 8.92 µM; 55% of 1,800 active;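 active means mean inhibition across replicates above the hit cutoff set in the primary screen, cut at about 30% in these data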;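 further: 0% = wild-type ABHD4 with DMSO and 100% = catalytically dead S159A mutant with DMSO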
IN multimer up: counter-screen for LEDGF/p75 integration inhibitors: HIV-1 integrase multimerization activators; 17% of 2,000 active; shares compounds with LEDGF integ inh; activation, % at 7.7 µM; TR-FRET HIV-1 integrase multimerization, biochemical; in the data active means activation above about 8.9%
TRFRET interf: optically interferes with TR-FRET readout in LEDGF counter-screen | shares compounds with LEDGF integ inh | TR-FRET optical interference counterscreen, HIV-1 IN multimerization | inhibition, % at 7.7 µM | 2,000 tested, under 10 active | AID 1053135;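 active means inhibition above the mean over all tested compounds plus 3 SD, which no compound reached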;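 further: 0% = integrase with antibodies and DMSO and 100% = antibodies without integrase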
LEDGF integ conf: confirmation of HIV-1 LEDGF/p75-dependent integration inhibitors | shares compounds with LEDGF integ inh | TR-FRET LEDGF/p75-dependent HIV-1 integration, biochemical | inhibition, % at 3.7 µM | 36% of 2,000 active | AID 1053136; in the data active means inhibition above about 14%
SIAE confirm: human SIAE inhibition, confirmation; shares compounds with SIAE inh; SIAE FP-Rh activity-based probe, fluorescence polarization; inhibition, % at 9.66 µM; 13% of 2,300 active; AID 1117263;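 active means mean inhibition of the replicates above the hit cutoff set in the primary screen, cut at about 17% in these data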;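 further: 0% = SIAE with DMSO and probe and 100% = probe without SIAE; inhibitors lower polarization as more probe stays unbound to SIAE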
* hit, by the source's call; x = no result shown. Most compounds without a hit are left out; they make up all but 2.2% or so of the library. Unless noted, no stated cut-off is given here; in the data, active means inhibition above about 19%; inactive means the rest.

SMILES | TCR CD3 inh | LEDGF integ inh | HTRA1 inh | TDP2 inh | SIAE inh | mABHD4 FP | HTRA1 inh conf | BSA probe FL | TCR-CD3 conf | mABHD4 conf | IN multimer up | TRFRET interf | LEDGF integ conf | SIAE confirm
O=C(NCc1ccccn1)c1nc(Cn2ccc([N+](=O)[O-])n2)no1 | -4 | -1 | 7 | -3 | -6 | 1 | x | x | x | x | x | x | x | x
COc1cccc(NC(=O)CSc2nnc(-c3ccco3)c(-c3ccco3)n2)c1 | 20* | 25* | 39* | 9 | 20* | 46* | -6 | x | x | 25 | 8 | -30 | 39* | 4
COCCN=c1scc(-c2ccco2)n1/N=C/c1ccc(O)c(O)c1O | 26* | 45* | 68* | 2 | 28* | 60* | 78* | -28 | 24* | 62* | 16* | -57 | 53* | -4
CS(=O)(=O)Nc1ccc(C(=O)NCCSCc2ccccc2)cc1 | -3 | -5 | -1 | -4 | 2 | 0 | x | x | x | x | x | x | x | x
O=C(N/N=C/c1cc2c3c(c1O)CCCN3CCC2)c1ccccc1O | 69* | -6 | 51* | -3 | 43* | 44* | 58* | 31* | 68* | 22 | x | x | x | 36*
CCN(C[C@H]1[C@@H](c2ccc(C3=CCCC3)cc2)[C@H](CO)N1C(=O)c1cccnc1)S(=O)(=O)c1ccccc1[N+](=O)[O-] | x | 3 | x | 5 | 2 | 2 | x | x | x | x | x | x | x | x
CCOc1ccc(Nc2ccc(N)c(S(=O)(=O)O)c2)cc1 | 42* | 38* | 93* | -5 | 21* | 107* | 53* | 2 | 21* | 55* | 14* | -69 | 19* | 9
C=C1N(C)c2cc([N+](=O)[O-])c(N)cc2C1(C)C | 1 | 1 | 54* | 9 | 18* | 23 | 33 | x | x | x | x | x | x | 15
COC(=O)c1cc2ccc(OC)cc2c2cc(OC)c(OC)cc12 | 6 | 0 | -36 | 0 | -39 | -6 | x | x | x | x | x | x | x | x
COc1ccc(CNc2cccc3[nH]c(C(F)(F)F)nc23)cc1OC | 3 | 0 | 40* | -6 | 19* | -2 | 12 | x | x | x | x | x | x | 4
COc1ccc2ccccc2c1C(O)c1nccn1C (configuration not stated) | 79* | -2 | 39* | 17 | 57* | 40* | 25 | 6 | 3 | 88* | x | x | x | 43*
Cc1oc2c(c(C)nn2-c2ccccc2)c(=O)c1Cl | 5 | 1 | x | 3 | -3 | 0 | x | x | x | x | x | x | x | x
O=[N+]([O-])c1cc([N+](=O)[O-])c2c(=Nc3ccccc3)n(-c3ccccc3)n(O)c2c1 | 26* | 4 | 42* | -10 | 25* | 55* | 48* | x | x | 48* | x | x | x | 11
O=S(=O)(c1ccc2nc(-c3ccco3)c(-c3ccco3)nc2c1)N1CCOCC1 | 16 | 67* | 41* | 17 | 4 | 56* | 9 | x | x | 29 | 1 | -5 | 45* | x
CC1(C)OC(C)(C)/C(=C/Nc2ccc(O)cc2)C1=O | 33* | 21* | 63* | 11 | 33* | 62* | 21 | 9 | 14 | 25 | 45* | -158 | 31* | 9
COc1ccc(NS(=O)(=O)c2cccc(C(=O)N3CCN(C/C=C/c4ccccc4)CC3)c2)cc1 | -9 | 3 | -4 | -16 | 0 | -9 | x | x | x | x | x | x | x | x
